{"source": "ChEMBL document CHEMBL5154713", "about": "“Illuminating a Dark Kinase: Structure-Guided Design, Synthesis, and Evaluation of a Potent Nek1 Inhibitor and Its Effects on the Embryonic Zebrafish Pronephros” (J Med Chem, 2022)", "key": {"[1]": {"target": "Inhibitor of nuclear factor kappa-B kinase subunit beta (Homo sapiens) (UniProt O14920)", "sequence (O14920 whole entry)": "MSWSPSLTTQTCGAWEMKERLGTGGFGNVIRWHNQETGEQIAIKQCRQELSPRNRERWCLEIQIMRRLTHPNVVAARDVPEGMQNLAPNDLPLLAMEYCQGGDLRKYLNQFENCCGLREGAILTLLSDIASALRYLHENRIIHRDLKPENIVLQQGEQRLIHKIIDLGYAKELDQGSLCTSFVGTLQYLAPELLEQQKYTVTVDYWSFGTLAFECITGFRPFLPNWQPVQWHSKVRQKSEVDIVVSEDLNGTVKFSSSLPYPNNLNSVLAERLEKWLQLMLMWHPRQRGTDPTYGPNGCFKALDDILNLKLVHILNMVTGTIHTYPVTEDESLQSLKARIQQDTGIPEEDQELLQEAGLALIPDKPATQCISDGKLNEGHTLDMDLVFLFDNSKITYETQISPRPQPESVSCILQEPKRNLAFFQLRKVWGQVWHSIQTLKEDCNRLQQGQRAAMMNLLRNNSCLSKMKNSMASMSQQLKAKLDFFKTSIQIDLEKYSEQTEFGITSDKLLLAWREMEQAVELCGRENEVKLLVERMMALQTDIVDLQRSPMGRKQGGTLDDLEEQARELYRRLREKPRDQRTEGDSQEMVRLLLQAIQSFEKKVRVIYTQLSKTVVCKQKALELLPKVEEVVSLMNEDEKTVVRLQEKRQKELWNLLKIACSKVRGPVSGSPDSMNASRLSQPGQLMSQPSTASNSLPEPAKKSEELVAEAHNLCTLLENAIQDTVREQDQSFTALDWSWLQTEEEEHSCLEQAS", "assay": "Inhibition of recombinant human full length IKKbeta assessed as residual activity at 1 uM using peptide as substrate incubated for 40 mins in presence of [gamma 33P]-ATP by radiometric scintillation counting assay relative to control", "procedure,_shortened": "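Eurofins KinaseProfiler radiometric panel, compound at 1 μM, ATP at 10 μM or within 15 μM of apparent Km. For Nek1 (1−505): 8 mM MOPS pH 7.0, 0.2 mM EDTA, 250 μM peptide, 10 mM Mg acetate, [γ-33P]-ATP, 40 min at room temperature. Stopped with 0.5% phosphoric acid, filtermat spotting, scintillation counting. Mean of two independent experiments.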"}, "[2]": {"target": "Inhibitor of nuclear factor kappa-B kinase subunit alpha (Homo sapiens) (UniProt O15111)", "assay": "Inhibition of human full length recombinant IKKalpha assessed as residual activity at 1 uM using peptide as substrate incubated for 40 mins in presence of [gamma 33P]-ATP by radiometric scintillation counting assay relative to control", "procedure,_shortened": "(§1)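 Commercial radiometric panel of 50 kinases. Each recombinant human kinase was tested at a single compound concentration of 1 μM. ATP was set within 15 μM of the apparent Km for ATP for each kinase. Residual activity is relative to control and is the mean of two independent experiments.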"}, "[3]": {"target": "Serine/threonine-protein kinase tousled-like 1 (Homo sapiens) (UniProt Q9UKI8)", "sequence (Q9UKI8 whole entry)": "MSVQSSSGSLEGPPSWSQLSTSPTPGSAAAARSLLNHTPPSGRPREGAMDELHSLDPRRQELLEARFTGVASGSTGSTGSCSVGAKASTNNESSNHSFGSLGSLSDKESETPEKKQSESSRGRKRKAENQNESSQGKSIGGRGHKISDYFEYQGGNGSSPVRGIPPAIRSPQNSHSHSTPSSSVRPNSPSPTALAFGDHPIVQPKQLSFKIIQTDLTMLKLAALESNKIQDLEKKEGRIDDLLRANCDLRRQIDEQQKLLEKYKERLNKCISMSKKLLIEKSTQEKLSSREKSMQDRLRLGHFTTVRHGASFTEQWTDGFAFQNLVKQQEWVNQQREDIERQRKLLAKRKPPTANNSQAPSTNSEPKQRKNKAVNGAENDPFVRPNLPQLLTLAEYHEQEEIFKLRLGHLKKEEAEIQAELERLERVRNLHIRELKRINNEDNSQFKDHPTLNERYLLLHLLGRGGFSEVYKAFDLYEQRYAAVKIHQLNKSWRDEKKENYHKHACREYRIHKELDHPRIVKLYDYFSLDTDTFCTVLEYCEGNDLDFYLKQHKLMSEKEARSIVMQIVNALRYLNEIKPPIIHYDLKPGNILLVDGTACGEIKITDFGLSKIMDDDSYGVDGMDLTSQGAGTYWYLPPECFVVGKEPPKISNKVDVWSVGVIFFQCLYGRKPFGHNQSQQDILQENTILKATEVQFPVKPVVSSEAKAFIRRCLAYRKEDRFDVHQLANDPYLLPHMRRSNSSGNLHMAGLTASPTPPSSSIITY", "assay": "Inhibition of human full length recombinant TLK1 assessed as residual activity at 1 uM using casein as substrate incubated for 40 mins in presence of [gamma 33P]-ATP by radiometric scintillation counting assay relative to control", "procedure,_shortened": "as §1"}, "[4]": {"target": "MAP kinase-activated protein kinase 2 (Homo sapiens) (UniProt P49137)", "sequence (P49137 whole entry, looked up)": "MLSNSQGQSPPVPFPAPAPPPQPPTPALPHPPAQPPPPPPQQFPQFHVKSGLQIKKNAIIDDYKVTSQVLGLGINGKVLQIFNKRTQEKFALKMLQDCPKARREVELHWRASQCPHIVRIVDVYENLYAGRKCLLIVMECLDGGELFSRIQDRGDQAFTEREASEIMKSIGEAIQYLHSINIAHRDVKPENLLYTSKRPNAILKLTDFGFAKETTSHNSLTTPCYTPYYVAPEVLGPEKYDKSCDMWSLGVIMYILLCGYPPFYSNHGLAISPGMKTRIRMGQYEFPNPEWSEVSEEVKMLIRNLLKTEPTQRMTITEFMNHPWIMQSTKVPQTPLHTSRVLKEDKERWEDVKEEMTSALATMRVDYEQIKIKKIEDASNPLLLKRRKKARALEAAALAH", "assay": "Inhibition of recombinant human MAPKAPK2 (46 to end residues) assessed as residual activity at 1 uM using KKLNRTLSVA as substrate incubated for 40 mins in presence of [gamma-33P]-ATP by radiometric scintillation counting method relative to control", "procedure,_shortened": "as §1"}, "[5]": {"target": "Platelet-derived growth factor receptor beta (Homo sapiens) (UniProt P09619)", "sequence (P09619 whole entry)": "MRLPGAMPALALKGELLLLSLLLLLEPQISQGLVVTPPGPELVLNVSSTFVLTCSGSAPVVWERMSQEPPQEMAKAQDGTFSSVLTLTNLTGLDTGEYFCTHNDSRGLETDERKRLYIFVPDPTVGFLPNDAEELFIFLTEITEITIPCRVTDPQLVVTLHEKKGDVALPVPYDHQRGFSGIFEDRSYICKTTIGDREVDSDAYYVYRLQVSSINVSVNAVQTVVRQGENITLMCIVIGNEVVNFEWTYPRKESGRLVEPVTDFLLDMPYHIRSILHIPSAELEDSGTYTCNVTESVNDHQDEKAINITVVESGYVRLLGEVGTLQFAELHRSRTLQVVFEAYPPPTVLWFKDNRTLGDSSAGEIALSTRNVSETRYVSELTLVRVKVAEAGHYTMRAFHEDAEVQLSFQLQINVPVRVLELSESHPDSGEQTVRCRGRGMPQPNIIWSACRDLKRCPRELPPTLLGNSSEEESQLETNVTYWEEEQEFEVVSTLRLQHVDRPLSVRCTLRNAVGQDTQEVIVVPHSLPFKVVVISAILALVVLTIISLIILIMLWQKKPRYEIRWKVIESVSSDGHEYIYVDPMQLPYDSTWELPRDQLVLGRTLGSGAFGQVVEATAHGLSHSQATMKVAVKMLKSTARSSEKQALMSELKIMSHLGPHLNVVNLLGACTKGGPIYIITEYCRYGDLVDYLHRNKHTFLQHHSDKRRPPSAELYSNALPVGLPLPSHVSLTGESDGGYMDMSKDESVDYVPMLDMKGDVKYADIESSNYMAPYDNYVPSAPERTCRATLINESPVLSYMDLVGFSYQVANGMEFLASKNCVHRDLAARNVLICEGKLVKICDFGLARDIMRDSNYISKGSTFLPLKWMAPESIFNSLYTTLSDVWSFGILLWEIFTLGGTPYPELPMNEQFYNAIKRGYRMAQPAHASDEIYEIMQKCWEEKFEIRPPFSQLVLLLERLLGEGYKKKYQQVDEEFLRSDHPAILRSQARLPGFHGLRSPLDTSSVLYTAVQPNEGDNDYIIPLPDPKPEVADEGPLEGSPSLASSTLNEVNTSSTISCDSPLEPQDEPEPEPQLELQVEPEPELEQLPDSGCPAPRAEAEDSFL", "assay": "Inhibition of human PDGFRbeta (557 to end residues) assessed as residual activity at 1 uM using poly(Glu, Tyr) 4:1 as substrate measured after 40 mins in presence of [gamma33P]ATP by scintillation counting method relative to control", "procedure,_shortened": "as §1"}, "[6]": {"target": "Serine/threonine-protein kinase Chk1 (Homo sapiens) (UniProt O14757)", "sequence (O14757 whole entry)": "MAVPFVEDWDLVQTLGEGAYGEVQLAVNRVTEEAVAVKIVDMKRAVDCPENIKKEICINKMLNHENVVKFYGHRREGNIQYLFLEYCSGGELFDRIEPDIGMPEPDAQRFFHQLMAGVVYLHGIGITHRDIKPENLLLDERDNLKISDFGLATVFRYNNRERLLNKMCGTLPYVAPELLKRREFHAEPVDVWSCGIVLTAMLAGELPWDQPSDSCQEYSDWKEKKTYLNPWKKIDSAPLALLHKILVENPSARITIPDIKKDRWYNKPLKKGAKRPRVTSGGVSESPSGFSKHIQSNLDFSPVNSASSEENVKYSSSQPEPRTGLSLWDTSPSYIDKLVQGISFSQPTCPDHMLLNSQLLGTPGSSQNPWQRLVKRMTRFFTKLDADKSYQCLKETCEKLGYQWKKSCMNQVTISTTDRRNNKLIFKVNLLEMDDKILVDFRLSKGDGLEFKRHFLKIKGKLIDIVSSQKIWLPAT", "assay": "Inhibition of human full length recombinant CHK1 assessed as residual activity at 1 uM using KKKVSRSGLYRSPSMPENLNRPR as substrate incubated for 40 mins in presence of [gamma 33P]-ATP by radiometric scintillation counting assay relative to control", "procedure,_shortened": "as §1"}, "[7]": {"target": "Interleukin-1 receptor-associated kinase 4 (Homo sapiens) (UniProt Q9NWZ3)", "assay": "Inhibition of human full length IRAK4 assessed as residual activity at 1 uM using myelin basic protein as substrate incubated for 40 mins in presence of [gamma 33P]-ATP by radiometric scintillation counting assay relative to control", "procedure,_shortened": "as §1"}, "[8]": {"system": "Tyrosine-protein kinase ABL1 (Homo sapiens), P00519 [Q252H]", "assay": "Inhibition of human Abl Q252H mutant (27 to end residues) assessed as residual activity at 1 uM using EAIYAAPFAKKK as substrate incubated for 40 mins in presence of [gamma 33P]-ATP by radiometric scintillation counting assay relative to control", "procedure,_shortened": "as §1"}, "[9]": {"target": "Serine/threonine-protein kinase Nek6 (Homo sapiens) (UniProt Q9HC98)", "assay": "Inhibition of human NEK6 (2 to end residues) assessed as residual activity at 1 uM using FLAKSFGSPNRAYKK as substrate incubated for 40 mins in presence of [gamma 33P]-ATP by radiometric scintillation counting assay relative to control", "procedure,_shortened": "as §1"}, "[10]": {"target": "Mitogen-activated protein kinase kinase kinase 5 (Homo sapiens) (UniProt Q99683)", "sequence (Q99683 whole entry, the tested form may be a part)": "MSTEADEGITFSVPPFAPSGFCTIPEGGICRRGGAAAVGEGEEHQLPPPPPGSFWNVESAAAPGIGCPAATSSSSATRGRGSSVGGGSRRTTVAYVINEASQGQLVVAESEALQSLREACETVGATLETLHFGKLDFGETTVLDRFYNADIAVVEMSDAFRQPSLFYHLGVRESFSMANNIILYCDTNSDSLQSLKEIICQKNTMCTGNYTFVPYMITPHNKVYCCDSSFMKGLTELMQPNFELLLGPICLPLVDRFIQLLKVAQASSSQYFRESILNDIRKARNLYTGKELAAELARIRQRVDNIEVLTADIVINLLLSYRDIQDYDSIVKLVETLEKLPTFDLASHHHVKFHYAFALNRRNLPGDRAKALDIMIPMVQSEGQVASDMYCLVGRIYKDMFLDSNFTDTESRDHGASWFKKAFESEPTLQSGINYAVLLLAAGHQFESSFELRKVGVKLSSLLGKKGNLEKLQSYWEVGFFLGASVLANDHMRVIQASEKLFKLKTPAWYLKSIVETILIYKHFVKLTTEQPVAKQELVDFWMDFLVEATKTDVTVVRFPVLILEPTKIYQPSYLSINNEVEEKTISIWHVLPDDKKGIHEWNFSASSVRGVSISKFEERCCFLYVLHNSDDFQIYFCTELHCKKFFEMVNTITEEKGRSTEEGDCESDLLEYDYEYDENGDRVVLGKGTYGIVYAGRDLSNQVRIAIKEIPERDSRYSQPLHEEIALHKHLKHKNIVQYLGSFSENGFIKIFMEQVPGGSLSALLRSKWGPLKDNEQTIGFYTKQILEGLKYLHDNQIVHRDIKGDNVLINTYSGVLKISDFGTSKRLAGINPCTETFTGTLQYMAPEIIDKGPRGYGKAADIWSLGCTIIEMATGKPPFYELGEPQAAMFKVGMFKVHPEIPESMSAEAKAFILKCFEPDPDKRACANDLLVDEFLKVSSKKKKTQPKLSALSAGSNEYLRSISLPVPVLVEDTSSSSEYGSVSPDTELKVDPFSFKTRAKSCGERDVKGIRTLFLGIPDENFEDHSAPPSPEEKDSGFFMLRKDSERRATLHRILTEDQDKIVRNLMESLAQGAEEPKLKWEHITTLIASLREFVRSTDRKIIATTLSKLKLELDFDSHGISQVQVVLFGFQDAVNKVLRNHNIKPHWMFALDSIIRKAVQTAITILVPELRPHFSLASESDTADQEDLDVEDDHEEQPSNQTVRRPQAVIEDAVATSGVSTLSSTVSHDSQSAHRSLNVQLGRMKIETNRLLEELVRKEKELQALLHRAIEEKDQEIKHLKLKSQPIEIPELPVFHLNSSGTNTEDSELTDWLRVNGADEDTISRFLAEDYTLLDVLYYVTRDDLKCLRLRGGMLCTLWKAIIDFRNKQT", "assay": "Inhibition of recombinant human ASK1 (649 to 946 residues) assessed as residual activity at 1 uM using myelin basic protein as substrate measured after 40 mins in presence of [gamma33P]ATP by radiometric scintillation counting method", "procedure,_shortened": "as §1"}, "[11]": {"assay": "Toxicity in wild-type Zebrafish embryos assessed as effect on ordinary heartbeat at 0.05 to 30 uM measured upto 120 hrs", "design": "species or system Danio rerio", "conditions": "in vivo, dose 0.05-30 µM", "procedure,_shortened": "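Wild-type embryos, 15 per group with intact chorions, dosed at 6 hpf with 0.05–30 μM final concentrations in E3, diluted from a DMSO stock. Survival checked every 24 h by heartbeat over 120 h, and phenotypes assessed visually. At least triplicate, 5 replicates at 30 μM.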"}}}
{"compound": "O=S(=O)(N[C@@H](CO)Cc1c[nH]c2ccccc12)c1ccc(-c2ccnc3[nH]ccc23)cc1", "values": [{"measurement": "Activity", "setting": "[1]", "result": 36.1, "unit": "%"}, {"measurement": "Activity", "setting": "[2]", "result": "< 75", "unit": "%"}, {"measurement": "Activity", "setting": "[3]", "result": "> 75", "unit": "%"}, {"measurement": "Activity", "setting": "[4]", "result": "> 75", "unit": "%"}, {"measurement": "Activity", "setting": "[5]", "result": "> 75", "unit": "%"}, {"measurement": "Activity", "setting": "[6]", "result": "> 75", "unit": "%"}, {"measurement": "Activity", "setting": "[7]", "result": "> 75", "unit": "%"}, {"measurement": "Activity", "setting": "[8]", "result": "> 75", "unit": "%"}, {"measurement": "Activity", "setting": "[9]", "result": "> 75", "unit": "%"}, {"measurement": "Activity", "setting": "[10]", "result": "> 75", "unit": "%"}, {"measurement": "Activity", "setting": "[11]", "result": "Non-Toxic"}]}
